Activity calls are given as the source filed them. The rule behind the calls is not given here.
What was measured:
B16 [1] = experiment: Induction of melanogenesis in mouse B16 2F2 cells assessed as intracellular melanin content after 3 days; format: functional; conditions: B16, 72 h, read-out: ED50 (the source's name)
How it was run: (§1)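 Aliquots of 1 × 10^5 B16 2F2 cells in 1 mL incubated 3 days (72 h) across a triterpene concentration range, including 1.0 and 10 µM. Intracellular melanin content measured per previously described method. ED50 derived from dose-response curves of melanogenesis up-regulation.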

B16 [2] = experiment: Growth inhibition of mouse B16 2F2 cells after 3 days; format: functional, cell-based; conditions: B16, 72 h
How it was run: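 B16 2F2 melanoma subclone, 1 × 10^5 cells per 1 mL aliquot, exposed to a range of triterpene concentrations for 3 days. Viable cells counted as in earlier work. IC50 = concentration giving 50% growth inhibition.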

B16 [3] = experiment: Induction of melanogenesis in mouse B16 2F2 cells assessed as intracellular melanin content up to 10 uM after 3 days; format: functional, cell-based; how it was run: as §1
B16 [4] = experiment: Induction of apoptosis in mouse B16 2F2 cells assessed as condensation and fragmentation of nuclei at 10 uM after 48 hrs by Hoechst 33258 staining based fluorescence microscopy; format: functional
How it was run: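 B16 2F2 cells held with or without triterpene at 10 µM for 48 h, collected, washed in PBS, fixed in 1% glutaraldehyde, then stained 30 min with 50 µM Hoechst 33258. Nuclear condensation/fragmentation scored by fluorescence microscopy, apoptotic cells counted manually on at least 200 cells.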

Structure (SMILES)	EC50 (B16 [1]) [µM]	IC50 (B16 [2]) [µM]	Activity (B16 [3])	Activity (B16 [4]) [%]
C[C@H]1[C@H](C)CC[C@]2(CO)CC[C@]3(C)C(=CC[C@@H]4[C@@]5(C)CC[C@H](O)C(C)(C)[C@@H]5CC[C@]43C)[C@H]12 [UVAOL]	> 50	46.8		
C=C(C)[C@@H]1CC[C@]2(C(=O)O)CC[C@]3(C)[C@H](CC[C@@H]4[C@@]5(C)CC[C@H](O)C(C)(C)[C@@H]5CC[C@]43C)[C@@H]12 [BETULINIC ACID]	4.1	7.9		
C[C@H]1[C@H](C)CC[C@]2(C(=O)O)CC[C@]3(C)C(=CC[C@@H]4[C@@]5(C)CC[C@H](O)C(C)(C)[C@@H]5CC[C@]43C)[C@H]12 [URSOLIC ACID]		3.1	inactive	
C=C(C)[C@@H]1CC[C@]2(C)CC[C@]3(C)[C@H](CC[C@@H]4[C@@]5(C)CC[C@H](OC(C)=O)C(C)(C)[C@@H]5CC[C@]43C)[C@@H]12 [LUPENYL ACETATE]	7.5	22.7		
C=C(C)[C@@H]1CC[C@]2(C(=O)OC)CC[C@]3(C)[C@H](CC[C@@H]4[C@@]5(C)CC[C@H](O)C(C)(C)[C@@H]5CC[C@]43C)[C@@H]12 [METHYL BETULINATE]	2.5	4.9		
C=C(C)[C@@H]1CC[C@]2(COC(C)=O)CC[C@]3(C)[C@H](CC[C@@H]4[C@@]5(C)CC[C@H](OC(C)=O)C(C)(C)[C@@H]5CC[C@]43C)[C@@H]12 [BETULIN DIACETATE]	3.4	36.8		
C=C(C)[C@@H]1CC[C@]2(CO)CC[C@]3(C)[C@H](CC[C@@H]4[C@@]5(C)CC[C@H](O)C(C)(C)[C@@H]5CC[C@]43C)[C@@H]12 [BETULIN]	4.8	27.4		
CC1(C)CC[C@]2(C(=O)O)CC[C@]3(C)C(=CC[C@@H]4[C@@]5(C)CC[C@H](O)C(C)(C)[C@@H]5CC[C@]43C)[C@@H]2C1 [OLEANOLIC_ACID]		4.8	inactive	
C[C@H]1[C@H](C)CC[C@]2(C)CC[C@]3(C)C(=CC[C@@H]4[C@@]5(C)CC[C@H](O)C(C)(C)[C@@H]5CC[C@]43C)[C@H]12	> 50	50		
C[C@H]1[C@H](C)CC[C@]2(C)CC[C@]3(C)C(=CC[C@@H]4[C@@]5(C)CCC(=O)C(C)(C)[C@@H]5CC[C@]43C)[C@H]12	> 50	40.3		
C=C(C)[C@@H]1CC[C@]2(C=O)CC[C@]3(C)[C@H](CC[C@@H]4[C@@]5(C)CCC(=O)C(C)(C)[C@@H]5CC[C@]43C)[C@@H]12 [BETULONAL]	0.35	4.1		
C=C(C)[C@@H]1CC[C@]2(C)CC[C@]3(C)[C@H](CC[C@@H]4[C@@]5(C)CC[C@H](O)C(C)(C)[C@@H]5CC[C@]43C)[C@@H]12 [LUPEOL]	9.9	38		
CC1(C)CC[C@]2(C)CC[C@]3(C)C(=CC[C@@H]4[C@@]5(C)CC[C@H](O)C(C)(C)[C@@H]5CC[C@]43C)[C@@H]2C1 [beta-AMYRIN]	> 50	48.8		
C=C(C)[C@@H]1CC[C@]2(C=O)CC[C@]3(C)[C@H](CC[C@@H]4[C@@]5(C)CC[C@H](O)C(C)(C)[C@@H]5CC[C@]43C)[C@@H]12 [BETULINALDEHYDE]	3.3	6.4		70.4
CC1(C)CC[C@]2(C)CC[C@]3(C)C(=CC[C@@H]4[C@@]5(C)CCC(=O)C(C)(C)[C@@H]5CC[C@]43C)[C@@H]2C1	> 50	38.7		
C=C(C)[C@@H]1CC[C@]2(CO)CC[C@]3(C)[C@H](CC[C@@H]4[C@@]5(C)CCC(=O)C(C)(C)[C@@H]5CC[C@]43C)[C@@H]12 [BETULONE]	0.19	29.3		
CC1(C)CC[C@]2(CO)CC[C@]3(C)C(=CC[C@@H]4[C@@]5(C)CC[C@H](O)C(C)(C)[C@@H]5CC[C@]43C)[C@@H]2C1 [ERYTHRODIOL]	> 50	33.4		
C=C(C)[C@@H]1CC[C@]2(C)CC[C@]3(C)[C@H](CC[C@@H]4[C@@]5(C)CCC(=O)C(C)(C)[C@@H]5CC[C@]43C)[C@@H]12 [LUPENONE]	0.35	25.4		

Source: ChEMBL document CHEMBL1148134, “Differentiation- and apoptosis-inducing activities by pentacyclic triterpenes on a mouse melanoma cell line” (J Nat Prod, 2002)
